Experimental data published in ChEMBL document CHEMBL1144006, “Phenylalanine-containing hydroxamic acids as selective inhibitors of class IIb histone deacetylases (HDACs)” (Bioorg Med Chem, 2008).
pIC50: −log10 of the molar value. Non-standard residues stand in square brackets, D forms with d. Residues, ends and D or L forms follow the SMILES beside them. *: point of attachment. Asu = N[C@@H](CCCCCC(=O)O)C(=O)O; Aib = CC(C)(N)C(=O)O; NHOH = ON*

What was measured:
Histone deacetylase 1 [1] = target: Histone deacetylase 1 (Rattus norvegicus, UniProt Q4QQW4); test: Inhibition of HDAC1 in rat liver extract
[2] = Inhibition of HDAC6 in rat liver extract
Histone deacetylase 1 [3] = target: Histone deacetylase 1 (Homo sapiens, UniProt Q13547); test: Inhibition of FLAG-tagged HDAC1 expressed in human 293T cells; assay type: cell-based
Method in brief: (§1)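 FLAG-HDAC1 or FLAG-HDAC6 was immunoprecipitated with M2 agarose from lysates of overexpressing 293T cells, washed in enzyme buffer and diluted 1:10. Bead suspension, inhibitor and unselective fluorogenic substrate ZMAL were incubated at 37 C for 180 min. The reaction was stopped with TSA/borate pH 9.5/NDA and read at ex 330/em 390 nm. IC50 came from a dilution series against 0% and 100% (TSA) inhibition standards. Selectivity is the ratio of HDAC1 to HDAC6 IC50.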

Rattus norvegicus = species on record: Rattus norvegicus; test: Selectivity for rat liver HDAC6 over rat liver HDAC1
Homo sapiens = species on record: Homo sapiens; test: Selectivity for human FLAG-tagged HDAC6 over human FLAG-tagged HDAC1; method in brief: as §1
MCF7 = test: Cytotoxicity against human MCF7 cells after 48 hrs by One aqueous proliferation assay; assay type: functional, cell-based; settings: MCF7, 48 h
Method in brief: (§2)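 Cells seeded at 5000 per well, with compound or DMSO vehicle added 24 h after seeding. Incubated 48 h at 37 C, three replicates per concentration. Growth was read by MTS absorbance at 490 nm. GI50 is the concentration reducing cell number by 50% versus control.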

SQ20B = test: Cytotoxicity against human SQ20B cells after 48 hrs by One aqueous proliferation assay; assay type: functional, cell-based; method in brief: as §2
HeLa = test: Cytotoxicity against human HeLa cells after 48 hrs by One aqueous proliferation assay; assay type: functional, cell-based; method in brief: as §2
Jurkat = test: Cytotoxicity against human Jurkat cells after 48 hrs by One aqueous proliferation assay; assay type: functional, cell-based; method in brief: as §2
MCF-10A = test: Cytotoxicity against human MCF10A cells after 48 hrs by One aqueous proliferation assay; assay type: functional, cell-based; method in brief: as §2
PC-3 = test: Cytotoxicity against human PC3 cells after 48 hrs by One aqueous proliferation assay; assay type: functional, cell-based; settings: PC-3, 48 h; method in brief: as §2
[4] = target: T1, Protein deacetylase HDAC6 (Homo sapiens, UniProt Q9UBN7); test: Inhibition of FLAG-tagged HDAC6 expressed in human 293T cells; assay type: cell-based
T1 sequence (Q9UBN7 whole entry): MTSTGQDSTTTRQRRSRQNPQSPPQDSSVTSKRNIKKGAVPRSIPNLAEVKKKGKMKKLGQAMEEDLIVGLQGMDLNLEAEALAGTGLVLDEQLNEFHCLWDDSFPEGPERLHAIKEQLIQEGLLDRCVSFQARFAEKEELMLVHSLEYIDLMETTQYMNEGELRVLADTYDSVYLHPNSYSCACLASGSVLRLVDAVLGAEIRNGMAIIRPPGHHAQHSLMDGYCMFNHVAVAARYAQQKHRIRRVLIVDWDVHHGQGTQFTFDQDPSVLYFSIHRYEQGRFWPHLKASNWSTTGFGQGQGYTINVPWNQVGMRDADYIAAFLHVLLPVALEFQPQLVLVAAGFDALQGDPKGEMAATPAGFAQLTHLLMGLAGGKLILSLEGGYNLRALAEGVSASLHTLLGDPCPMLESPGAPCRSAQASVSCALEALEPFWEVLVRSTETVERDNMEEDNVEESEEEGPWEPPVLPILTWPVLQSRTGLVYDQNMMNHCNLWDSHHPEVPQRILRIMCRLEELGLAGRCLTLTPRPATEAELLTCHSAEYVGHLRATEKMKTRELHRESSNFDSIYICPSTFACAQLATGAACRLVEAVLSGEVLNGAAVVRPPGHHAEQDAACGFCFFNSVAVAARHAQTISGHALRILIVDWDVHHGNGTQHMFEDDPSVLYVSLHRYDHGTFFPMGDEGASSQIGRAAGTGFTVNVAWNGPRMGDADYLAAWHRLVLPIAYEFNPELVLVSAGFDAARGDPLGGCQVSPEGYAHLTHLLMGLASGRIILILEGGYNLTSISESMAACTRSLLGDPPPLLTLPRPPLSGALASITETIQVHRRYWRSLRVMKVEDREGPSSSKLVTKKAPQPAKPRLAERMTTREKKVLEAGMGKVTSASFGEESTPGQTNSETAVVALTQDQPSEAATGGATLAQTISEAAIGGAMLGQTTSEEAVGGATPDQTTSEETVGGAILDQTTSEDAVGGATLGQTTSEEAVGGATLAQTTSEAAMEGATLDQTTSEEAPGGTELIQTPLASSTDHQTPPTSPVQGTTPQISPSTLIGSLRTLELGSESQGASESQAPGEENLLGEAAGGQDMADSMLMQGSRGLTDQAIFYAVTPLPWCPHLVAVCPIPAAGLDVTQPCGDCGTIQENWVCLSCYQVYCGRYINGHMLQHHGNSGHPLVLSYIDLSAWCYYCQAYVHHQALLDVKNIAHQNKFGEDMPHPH

Sequence of Histone deacetylase 1 (Rattus norvegicus, UniProt Q4QQW4) (Q4QQW4 whole entry): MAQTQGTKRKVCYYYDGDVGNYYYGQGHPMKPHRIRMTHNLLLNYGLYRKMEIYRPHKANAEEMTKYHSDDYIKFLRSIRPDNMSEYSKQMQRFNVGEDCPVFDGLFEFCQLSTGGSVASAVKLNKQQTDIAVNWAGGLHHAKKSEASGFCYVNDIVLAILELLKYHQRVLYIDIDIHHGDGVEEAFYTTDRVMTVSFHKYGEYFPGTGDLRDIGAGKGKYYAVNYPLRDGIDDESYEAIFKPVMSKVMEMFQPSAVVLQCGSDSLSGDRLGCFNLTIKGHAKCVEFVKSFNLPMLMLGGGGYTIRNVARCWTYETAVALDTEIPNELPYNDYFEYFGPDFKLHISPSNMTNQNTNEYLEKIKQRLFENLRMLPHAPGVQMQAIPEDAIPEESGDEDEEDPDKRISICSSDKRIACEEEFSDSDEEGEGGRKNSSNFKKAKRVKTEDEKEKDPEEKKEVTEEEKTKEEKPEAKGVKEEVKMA
Sequence of Histone deacetylase 1 (Homo sapiens, UniProt Q13547) (Q13547 whole entry): as the sequence (Q4QQW4 whole entry) above, with K8R, E399D, D424E, M481L counted along it

Row | SMILES | pIC50 (Histone deacetylase 1 [1]) | pIC50 [2] | pIC50 (Histone deacetylase 1 [3]) | Ratio IC50 (Rattus norvegicus) | Ratio IC50 (Homo sapiens) | pIC50 (MCF7) | pIC50 (SQ20B) | pIC50 (HeLa) | pIC50 (Jurkat) | pIC50 (MCF-10A) | pIC50 (PC-3) | pIC50 [4]
1 | COC(=O)[C@H](Cc1ccc(Br)cc1)NC(=O)CCCCCCC(=O)NO | 5.50 | 5.30 | 4.64 | 0.64 | 13.5 | 4.66 | 4.60 | 4.82 | 5.52 | < 4.30 | < 4.30 | –
2 | COC(=O)[C@H](Cc1ccc(-c2ccsc2)cc1)NC(=O)CCCCCCCC(=O)NO | 5.52 | 6.09 | 4.72 | 3.72 | 10.8 | 4.77 | 4.43 | 5.00 | 5.55 | 4.49 | 5.00 | 5.75
3 | COC(=O)[C@H](Cc1ccc(-c2ccccc2)cc1)NC(=O)CCCCCCCC(=O)NO | 5.77 | 5.21 | 5.02 | 0.28 | 4.09 | 4.68 | 4.48 | 5.15 | 5.57 | 4.38 | 5.00 | 5.63
4 | COC(=O)[C@H](Cc1ccc(-c2ccc(-c3ccccc3)cc2)cc1)NC(=O)CCCCCCCC(=O)NO | 5.06 | 5.17 | 4.42 | 1.3 | 2.6 | 5.42 | – | – | – | – | – | 4.83
5 | COC(=O)[C@H](Cc1ccc(-c2ccc(-c3ccccc3)cc2)cc1)NC(=O)CCCCCCC(=O)NO | 6.89 | 6.11 | 6.02 | 0.17 | 1.39 | 6.10 | – | – | – | – | – | 6.16
6 | COC(=O)[C@H](Cc1ccc(-c2ccccc2)cc1)NC(=O)CCCCCCC(=O)NO | 6.36 | 6.24 | 5.91 | 0.76 | 1.16 | 5.30 | – | – | – | – | – | 5.98
7 | COC(=O)[C@H](Cc1ccc(Br)cc1)NC(=O)CCCCCCCC(=O)NO | 5.68 | 6.17 | 4.55 | 3.1 | 6.09 | 6.05 | – | – | – | – | – | 5.33
8 | CC1(C)NC(=O)[C@H](CCCCCC(=O)NO)NC(=O)[C@H]2CCCN2C(=O)[C@H](Cc2ccccc2)NC1=O (cyclo([Aib]F[dP][Asu](NHOH))) | 7.68 | 6.64 | 9.40 | 0.09 | 0.01 | – | – | – | – | – | – | 7.40
9 | COC(=O)[C@H](Cc1ccc(-c2ccoc2)cc1)NC(=O)CCCCCCCC(=O)NO | 5.52 | 6.17 | 4.99 | 4.46 | 9.81 | 4.49 | 4.46 | 4.68 | 5.40 | 4.36 | 5.00 | 5.98
10 | COC(=O)[C@H](Cc1ccc(-c2ccco2)cc1)NC(=O)CCCCCCC(=O)NO | 5.12 | 5.17 | 5.58 | 1.11 | 0.58 | 5.82 | – | – | – | – | – | 5.35
11 | COC(=O)[C@H](Cc1ccc(-c2ccco2)cc1)NC(=O)CCCCCCCC(=O)NO | 5.61 | 6.33 | 5.01 | 5.19 | 4.19 | 4.74 | – | – | – | – | – | 5.63
12 | COC(=O)[C@H](Cc1ccc(-c2ccoc2)cc1)NC(=O)CCCCCCC(=O)NO | 5.50 | 5.65 | 5.20 | 1.41 | 5.62 | 5.82 | – | – | – | – | – | 5.95
13 | COC(=O)[C@H](Cc1ccc(-c2cccs2)cc1)NC(=O)CCCCCCCC(=O)NO | 5.59 | 6.08 | 4.78 | 3.04 | 4.1 | 5.40 | – | – | – | – | – | 5.39
14 | COC(=O)[C@H](Cc1ccc(-c2ccsc2)cc1)NC(=O)CCCCCCC(=O)NO | 6.23 | 6.30 | 5.48 | 1.18 | 0.83 | 5.82 | – | – | – | – | – | 5.40
15 | COC(=O)[C@H](Cc1ccc(-c2cccs2)cc1)NC(=O)CCCCCCC(=O)NO | 6.24 | 6.24 | 5.29 | 0.98 | 0.51 | 5.40 | 5.22 | 5.52 | 6.40 | 5.10 | 5.74 | 5.00
16 | COC(=O)[C@H](Cc1ccc(-c2ccc3ccccc3c2)cc1)NC(=O)CCCCCCC(=O)NO | 6.20 | 6.04 | 5.53 | 0.69 | 2.55 | 5.72 | – | – | – | – | – | 5.93
17 | CN(C)c1ccc(C(=O)NCCCCCCC(=O)NO)cc1 | 6.62 | 7.10 | 5.53 | 3 | 3.95 | – | – | – | – | – | – | 6.12
